Values after ≈ are worked out from the molar mass of the structure shown. Active and inactive are the calls of the source.

Common to all, as to assay type: functional
The subject of test [1] is Micrococcus luteus. The test is described as follows: Antimicrobial activity against Micrococcus luteus at 1 mg/ml incubated for 20 to 30 mins followed by incubation for 24 hrs at 37 degC by agar plate method. An outline of the steps:
(§1)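 Agar well diffusion on nutrient agar. Plates swabbed with 60 µL inoculum; 8 mm wells loaded with 100 µL of compound at 1.0 mg/mL. Held 20–30 min at 4 °C for diffusion, then 24 h at 37 °C. Inhibition zone diameter read in mm. Triplicate.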

The test system of test [2] is Staphylococcus aureus. Nature of the test: Antimicrobial activity against Staphylococcus aureus at 1 mg/ml incubated for 20 to 30 mins followed by incubation for 24 hrs at 37 degC by agar plate method. The method, boiled down: as §1
Test [3] has as its system Salmonella typhi. Nature of the test: Antimicrobial activity against Salmonella typhi at 1 mg/ml incubated for 20 to 30 mins followed by incubation for 24 hrs at 37 degC by agar plate method. The settings on record: for diameter of the inhibition zone (DIZ): Salmonella enterica subsp. enterica serovar Typhi. An outline of the steps: (§2)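 Agar well diffusion on nutrient agar. Plates swabbed with 60 µL inoculum, 8 mm wells loaded with 100 µL sample at 1.0 mg/mL, streptomycin standard and control in separate wells. Plates held 20–30 min at 4 °C for diffusion, then 24 h at 37 °C. Zone diameter read in mm; triplicate.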

Test [4] has as its system Salmonella paratyphi. The test is described as follows: Antimicrobial activity against Salmonella paratyphi at 1 mg/ml incubated for 20 to 30 mins followed by incubation for 24 hrs at 37 degC by agar plate method. The settings on record: for diameter of the inhibition zone (DIZ): Salmonella enterica subsp. enterica serovar Paratyphi A. The method, boiled down: as §2
Test [5] has as its system Micrococcus luteus. Nature of the test: Antimicrobial activity against Micrococcus luteus incubated for 12 to 16 hrs by tube dilution method. The method, boiled down: (§3)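 Tube dilution, serial from 500 to 1.9 µg/mL, plus drug-free control tube. Each tube inoculated with 1 mL culture at OD 0.2, incubated 37 °C for 12–16 h. MIC is the lowest concentration with no growth by turbidity. MBC is found by plating each tube on nutrient agar: the lowest concentration at which all cells are killed.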

For test [6], the system named is Micrococcus luteus. The test is described as follows: Antimicrobial activity against Micrococcus luteus incubated for 12 to 16 hrs followed by plating in nutrient agar by tube dilution method. The method, boiled down:
as §3

Test [7] concerns Salmonella typhi. Nature of the test: Antimicrobial activity against Salmonella typhi incubated for 12 to 16 hrs by tube dilution method. An outline of the steps: (§4)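 Broth tube dilution, two-fold serial dilutions from 500 to 1.9 µg/mL plus a drug-free control tube. Each tube inoculated with 1 mL culture at OD 0.2 (~McFarland standard), 37 °C for 12-16 h. Turbidity compared with the control tube. MIC is the lowest concentration giving complete growth inhibition.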

In test [8] the test system is Salmonella typhi. Nature of the test: Antimicrobial activity against Salmonella typhi incubated for 12 to 16 hrs followed by plating in nutrient agar by tube dilution method. An outline of the steps: (§5)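 After 12-16 h at 37 °C in tube dilution (500 to 1.9 µg/mL; 1 mL inoculum at OD 0.2), the culture from each tube was plated on nutrient agar. MBC is the concentration at which cells are completely killed.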

Test [9] concerns Salmonella paratyphi. Nature of the test: Antimicrobial activity against Salmonella paratyphi incubated for 12 to 16 hrs by tube dilution method. The method, boiled down: as §4
The subject of test [10] is Salmonella paratyphi. Nature of the test: Antimicrobial activity against Salmonella paratyphi incubated for 12 to 16 hrs followed by plating in nutrient agar by tube dilution method. An outline of the steps:
as §5

A short description of test [11]: Anti-inflammatory activity at 50 ug/ml using bovine serum albumin and egg albumin proteins incubated at 37 degC for 20 mins and then heated to 95 degC for 20 mins by UV-visible Spectrophotometry based protein denaturation method. An outline of the steps:
(§6)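 Albumin (bovine serum or egg) at 1% in 50 mM sodium phosphate buffer pH 6.4. Mixture is 0.1 ml test sample (1 mg/ml) plus 0.2 ml albumin, made to 5 ml with buffer. Held 37 °C for 20 min, then 95 °C for 20 min. Cooled to room temperature, turbidity read at 660 nm. % inhibition = (Abs control − Abs sample)/Abs control × 100. Triplicate, averaged.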

The nature of test [12]: Anti-inflammatory activity at 100 ug/ml using bovine serum albumin and egg albumin proteins incubated at 37 degC for 20 mins and then heated to 95 degC for 20 mins by UV-visible Spectrophotometry based protein denaturation method. An outline of the steps:
as §6

Test [13] is described as follows: Anti-inflammatory activity using bovine serum albumin and egg albumin proteins incubated at 37 degC for 20 mins and then heated to 95 degC for 20 mins by UV-visible Spectrophotometry based protein denaturation method. An outline of the steps: as §6
The mark [14] stands for this setting: Salmonella enterica subsp. enterica serovar Typhi.
Setting [15] is: Salmonella enterica subsp. enterica serovar Paratyphi A.
The mark [16] stands for this setting: Salmonella enterica, read-out: DIZ.

For orientation: MIC means the smallest concentration in the dilution series that meets the test's criterion for growth inhibition. As a reminder, the MBC is the smallest concentration meeting the test's criterion for killing. A word on the inhibition: it is the percentage by which the read-out fell short of the control. By IC50 is commonly meant the concentration that gives 50% inhibition. As to `CCOC(=O)c1nnn(Cc2cn(-c3ccccc3)nc2-c2ccc(Cl)cc2)c1C(=O)OCC`, the “diameter of the inhibition zone (DIZ)” value in test [1], in [2], in test [3] and in [4] was “inactive” in each case. Also, the MIC result in test [5], in [7] (setting [14]) and in test [9] (setting [15]) was “inactive” in each case. Further, the MBC result in test [6], in test [8] (setting [14]) and in test [10] (setting [15]) was “inactive” throughout. Moreover, the inhibition result in test [11] and in test [12] was “inactive” in each case. Further, in test [13], the IC50 result is given as “Not Active”.
Regarding `COc1ccc(-c2cn(Cc3cn(-c4ccccc4)nc3-c3ccccc3)nn2)cc1`, the “diameter of the inhibition zone (DIZ)” value in test [1], in test [2], in [3] and in [4] was “inactive” each time. Also, the MIC result in [5], in [7] (setting [14]) and in test [9] (setting [15]) was “inactive” each time. The MBC result in test [6], in test [8] (setting [14]) and in test [10] (setting [15]) was “inactive” in each case. Besides, the inhibition entry in test [11] and in [12] was “inactive” throughout. In [13], the half-inhibitory concentration (IC50) result is on record as “Not Active”.
For `Cc1ccc(-n2cc(Cn3cc(-c4ccccc4)nn3)c(-c3ccccc3)n2)cc1`, the “diameter of the inhibition zone (DIZ)” value in test [1], in test [2], in test [3] and in test [4] was “inactive” throughout. Further, the MIC entry in test [5], in [7] (setting [14]) and in test [9] (setting [15]) was “inactive” throughout. For the same molecule, the MBC entry in test [6], in test [8] (setting [14]) and in test [10] (setting [15]) was “inactive” each time. The inhibition entry in [11] and in test [12] was “inactive” each time. Moreover, the half-inhibitory concentration (IC50) entry in test [13] is on record as “Not Active”.
Regarding `CCOC(=O)c1nnn(Cc2cn(-c3ccccc3)nc2-c2ccc(C)cc2)c1C(=O)OCC`, the “diameter of the inhibition zone (DIZ)” value in test [1], in [2], in test [3] and in test [4] was “inactive” each time. The MIC result in test [5], in test [7] (setting [14]) and in test [9] (setting [15]) was “inactive” throughout. Further, the MBC entry in [6], in test [8] (setting [14]) and in test [10] (setting [15]) was “inactive” throughout. For the same molecule, the inhibition entry in test [11] and in test [12] was “inactive” throughout. The concentration for half-maximal inhibition (IC50) result in test [13] was “Not Active”.
For `O=C([O-])Cc1ccccc1Nc1c(Cl)cccc1Cl.[Na+]` [DICLOFENAC SODIUM], the inhibition in test [11] is 66.4%; in test [12], 93.1%. In test [13], this molecule registered a 50% inhibitory concentration (IC50) of 53.7 µg/mL.
Regarding `FC(F)(F)c1ccccc1-c1cn(Cc2cn(-c3ccccc3)nc2-c2ccccc2)nn1`, the “diameter of the inhibition zone (DIZ)” value in test [1], in test [2], in [3] and in test [4] was “inactive” throughout. Moreover, the MIC entry in [5], in test [7] (setting [14]) and in test [9] (setting [15]) was “inactive” throughout. Further, the MBC result in test [6], in [8] (setting [14]) and in test [10] (setting [15]) was “inactive” each time. Moreover, the inhibition result in test [11] and in test [12] was “inactive” in each case. Also, the concentration for half-maximal inhibition (IC50) entry in test [13] is “Not Active”.
For the molecule `FC(F)(F)c1ccc(-c2cn(Cc3cn(-c4ccccc4)nc3-c3ccccc3)nn2)c(C(F)(F)F)c1`, the “diameter of the inhibition zone (DIZ)” value in test [1], in [2], in test [3] and in test [4] was “inactive” in each case. Moreover, the MIC entry in [5], in test [7] (setting [14]) and in test [9] (setting [15]) was “inactive” throughout. The MBC result in test [6], in test [8] (setting [14]) and in [10] (setting [15]) was “inactive” in each case. Further, the inhibition result in test [11] and in [12] was “inactive” each time. Further, the IC50 entry in test [13] is on record as “Not Active”.
In the case of `Brc1ccc(-c2cn(Cc3cn(-c4ccccc4)nc3-c3ccccc3)nn2)cc1`, the “diameter of the inhibition zone (DIZ)” value in [1], in test [2], in test [3] and in test [4] was “inactive” in each case. The MIC result in test [5], in test [7] (setting [14]) and in test [9] (setting [15]) was “inactive” throughout. The MBC result in test [6], in test [8] (setting [14]) and in test [10] (setting [15]) was “inactive” each time. In addition, the inhibition result in test [11] and in test [12] was “inactive” throughout. Also, the IC50 entry in test [13] is “Not Active”.
`Fc1ccc(-c2cn(Cc3cn(-c4ccccc4)nc3-c3ccccc3)nn2)cc1`: the “diameter of the inhibition zone (DIZ)” value in test [1], in test [2], in test [3] and in [4] was “inactive” throughout. Also, the MIC entry in [5], in [7] (setting [14]) and in [9] (setting [15]) was “inactive” in each case. The MBC result in test [6], in test [8] (setting [14]) and in [10] (setting [15]) was “inactive” throughout. Also, the inhibition entry in [11] and in test [12] was “inactive” each time. For the same molecule, the IC50 result in test [13] is given as “Not Active”.
Turning to `COC(=O)c1nnn(Cc2cn(-c3ccc(Cl)cc3)nc2-c2ccccc2)c1C(=O)OC`, the “diameter of the inhibition zone (DIZ)” value in test [1], in test [2], in test [3] and in [4] was “inactive” in each case. Further, the MIC entry in [5], in test [7] (setting [14]) and in test [9] (setting [15]) was “inactive” throughout. For the same molecule, the MBC result in [6], in test [8] (setting [14]) and in [10] (setting [15]) was “inactive” throughout. The inhibition entry in [11] and in test [12] was “inactive” throughout. Moreover, the half-inhibitory concentration (IC50) entry in [13] was “Not Active”.
As to `CN[C@@H]1[C@H](O[C@H]2[C@H](O[C@H]3[C@H](O)[C@@H](O)[C@H](N=C(N)N)[C@@H](O)[C@@H]3N=C(N)N)O[C@@H](C)[C@]2(O)C=O)O[C@@H](CO)[C@H](O)[C@H]1O` [STREPTOMYCIN], the zone of inhibition at 1000 µg/mL in test [1] (read-out: DIZ) came out at 22.5 mm; in [2] (read-out: DIZ) it was 20.3 mm; in test [3] (setting [16]), 27 mm; in test [4] (setting [16]), 30 mm. Further, the minimum inhibitory concentration (MIC) in [5], in test [7] (Salmonella enterica) and in [9] (Salmonella enterica) was 6.25 µg/mL (≈ 10.7 µM) each time. The MBC in test [6], in [8] (Salmonella enterica) and in [10] (Salmonella enterica) was 6.25 µg/mL (≈ 10.7 µM) throughout.

For the origin of these results see ChEMBL document CHEMBL4177578, “Synthesis, pharmacological activities and molecular docking studies of pyrazolyltriazoles as anti-bacterial and anti-inflammatory agents” (Bioorg Med Chem, 2017).
